The list is not random: actives were taken first. Their share in the collection is about 3%.
esBAF inh: blocks esBAF chromatin remodeling in mouse ES cells; hit rate 2% among 350,000; reporter increase, % at 12.5 µM; Bmi1-luciferase knock-in reporter, 24 h; 100% = twice the neutral-well signal; in the data active means activation above about 40%; inconclusive means no clear call, values can overlap the other calls;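 further: 0% = median of the plate's neutral control wells and 100% = double that signal; a rise in the Bmi1 reporter signal indicates esBAF inhibition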
Wnt bcat act: Wnt/beta-catenin pathway activation; Wnt/beta-catenin reporter cell assay, activator, plate reader; activation, % at 9.35 µM; hit rate 1.2% among 300,000; AID 743398; in the data active means activation above about 30%, passing the limit was not always enough; inconclusive means no clear call, values can overlap the other calls;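 further: 0% = neutral control wells and 100% = positive control wells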
XiGFP reactiv: reactivates the inactive X chromosome in mouse fibroblasts. XiGFP mouse fibroblasts, % GFP-positive cells imaging, 3 d; cells co-treated with 5-aza-dC sensitizer; scaled so ellipticine positive control = 100%. activation, % at 7.58 µM. hit rate 0.055% among 360,000;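 active means mean normalized replicate activation at least 10% and every replicate at or above 10%; inconclusive means only one of the two criteria met; inactive means mean below 10% and not all replicates reach 10%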;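 further: 0% = median of on-plate neutral control wells and 100% = ellipticine 6 µM median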
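Assay system – SV40-immortalized XiGFP fibroblast cells, line 68-5-11 · Buffer or medium – DMEM supplemented with 5-aza-dC as sensitizing agent · Dosing – one concentration, pinned · Benchmarks – positive control ellipticine, 6 µM final · Times – 3 days compound exposure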
MITF TRPM1 HTS: increases MITF-driven TRPM1 promoter luciferase signal | SK-MEL-5 TRPM1-promoter luciferase, 24 h; % of positive control, neutral wells = 0 | activation, % at 12.5 µM | hit rate 0.75% among 300,000 | AID 588334;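 active means mean activation of at least 80% with every replicate also reaching 80%; inconclusive means mean reaches 80% but some replicate falls short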;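 further: 0% = neutral control wells and 100% = parthenolide positive control wells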
NSD2 inh: inhibitors of human histone methyltransferase NSD2; inhibition, % at 12.5 µM; hit rate 0.54% among 310,000; O96028; AID 743445; NSD2 peptide methylation, AlphaScreen, 120 min; in the data active means inhibition above about 50%
Casp6 inh: blocks human caspase-6 cleavage activity; purified caspase-6, Z-VEID-R110 cleavage fluorescence; inhibition, % at 12.5 µM; hit rate 0.53% among 350,000;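 active means mean inhibition across replicates at least about 35%, with every replicate also reaching that limit, limit read from the data; inconclusive means only one of the two criteria met; inactive means neither criterion met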;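 further: 0% = median of neutral control wells and 100% = no fluorescence left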
Target sequence (P55212 24-179 limits assumed): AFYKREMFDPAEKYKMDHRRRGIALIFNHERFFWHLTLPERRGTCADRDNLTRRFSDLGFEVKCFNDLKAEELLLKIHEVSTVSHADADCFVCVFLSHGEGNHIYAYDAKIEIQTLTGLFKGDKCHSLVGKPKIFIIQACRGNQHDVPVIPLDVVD
Target sequence (P55212 194-293 limits assumed): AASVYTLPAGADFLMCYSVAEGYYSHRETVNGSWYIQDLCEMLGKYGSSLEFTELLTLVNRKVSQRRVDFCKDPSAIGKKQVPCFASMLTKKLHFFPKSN
esBAF Ring1 qPCR: esBAF inhibition confirmed by Ring1 de-repression; shares compounds with esBAF inh; mouse ESC E14, Ring1 mRNA RT-qPCR fold change; fold change at 33 µM; 550 tested, under 10 active;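 active means Ring1 gene expression raised more than 2-fold over untreated cells in both replicates at either tested dose; inconclusive means only one replicate above 2-fold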;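 further: Ring1 transcript normalised to actin housekeeping signal by TaqMan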
esBAF Fgf4 qPCR: represses Fgf4 in mouse ESCs, confirming esBAF inhibition; shares compounds with esBAF inh; mouse ESC E14, Fgf4 mRNA qPCR fold change; stronger effect = lower value; Fgf4 expression fold change at 33 µM; hit rate 4% among 550; AID 743177;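 active means Fgf4 expression under 0.8 fold of control in both repeat measurements at one or both tested doses; inconclusive means under 0.8 fold in just a single repeat measurement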;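 further: Fgf4 transcript normalised to actin in duplex TaqMan qPCR; cells exposed to compound for 24 h before lysis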
esBAF Bmi1 qPCR: confirmation of esBAF inhibitors: Bmi1 de-repression in mouse ESCs; shares compounds with esBAF inh; AID 743180; fold change at 33 µM; 550 tested, under 10 active; mouse ESE14 ES cells, Bmi1 mRNA qPCR fold; stronger effect = higher value;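 active means Bmi1 expression fold change above 6 at either tested concentration, seen in replicate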
A549 cytotox: kills or reduces viability of A549 cells; A549 cytotoxicity, plate reader; AID 743188; 550 tested, under 10 active; shares compounds with esBAF inh; cell viability change % (negative = cytotoxic), % at 25 µM, hits read low; call rule not given here
HepG2 tox SP: kills or reduces viability of HepG2 cells. activity change, negative = inhibition, % at 25 µM. hit rate 4% among 550. shares compounds with esBAF inh. HepG2 cytotoxicity, plate reader; stronger effect = lower value; in the data active means activity change below about -50%
HEK293 tox SP: HEK293 cell cytotoxicity at single point; shares compounds with esBAF inh; plate reader; activity change, negative = inhibition, % at 25 µM, hits read low; hit rate 3% among 550; AID 743190; in the data active means activity change below about -38%, passing the limit was not always enough
An asterisk follows results filed as active.

Cc1cccc(Nc2nc(-c3sc(C)nc3C)cs2)c1 was read as esBAF inh 69*, Wnt bcat act 8, XiGFP reactiv 0, NSD2 inh -4, Casp6 inh 1, esBAF Ring1 qPCR 1.2, esBAF Fgf4 qPCR 0.95, esBAF Bmi1 qPCR 1.7, A549 cytotox -1, HepG2 tox SP -16 and HEK293 tox SP -23.
Cc1ccc(S(=O)(=O)N(C)C[C@H]2OCCCC[C@@H](C)Oc3ccc(NC(=O)CCC(F)(F)F)cc3C(=O)N([C@H](C)CO)C[C@H]2C)cc1 was read as esBAF inh -5, XiGFP reactiv 1 and Casp6 inh -2.
`COc1ccc2c3c([nH]c2c1)[C@@H](CO)N(C(=O)c1ccncc1)CC31CN(Cc2cccnc2)C1` gave XiGFP reactiv 0.
For COc1cc(SC)ccc1C(=O)NCC1CCCCC1 the results were esBAF inh 65*, Wnt bcat act 0, XiGFP reactiv 0, MITF TRPM1 HTS 97*, NSD2 inh -2, Casp6 inh 0, esBAF Ring1 qPCR 1, esBAF Fgf4 qPCR 0.83, esBAF Bmi1 qPCR 1.4, A549 cytotox -5, HepG2 tox SP -17 and HEK293 tox SP -20.
Nc1ccc(-c2nnn(Cc3ccccc3)n2)cc1 was read as esBAF inh 19, Wnt bcat act 4, XiGFP reactiv 0, NSD2 inh 1 and Casp6 inh 2.
For Cc1cc(/C=C(\C#N)C(=O)Nc2ccccc2)c(C)n1-c1ccc2c(c1)OCO2 the results were esBAF inh 13, Wnt bcat act -1, MITF TRPM1 HTS 13, NSD2 inh 0 and Casp6 inh -3.
`C[C@@H]1CCCCO[C@H](CN(C)Cc2ccc(Cl)c(Cl)c2)[C@@H](C)CN([C@@H](C)CO)C(=O)c2cc(N(C)C)ccc2O1` gave esBAF inh -2, XiGFP reactiv 0 and Casp6 inh -3.
For CC1CCN(c2oc(-c3cccc4ccccc34)nc2C#N)CC1 the results were esBAF inh 67*, Wnt bcat act -4, MITF TRPM1 HTS inconclusive, NSD2 inh 2, Casp6 inh 1, esBAF Ring1 qPCR 0.97, esBAF Fgf4 qPCR 0.95, esBAF Bmi1 qPCR 1.5, A549 cytotox -1, HepG2 tox SP -53* and HEK293 tox SP -19.
Cc1cc(C(=O)Cn2cnc3ccccc3c2=O)c(C)n1C1CC1 was read as esBAF inh 65*, Wnt bcat act 20, XiGFP reactiv 0, MITF TRPM1 HTS 53, NSD2 inh 2, Casp6 inh 2, esBAF Ring1 qPCR 1.3, esBAF Fgf4 qPCR 0.92, esBAF Bmi1 qPCR 1.3, A549 cytotox -2, HepG2 tox SP -22 and HEK293 tox SP 1.
CCC1CCCCN1C(=O)c1ccc2nc(Cc3ccc(OC)cc3)oc2c1 (configuration not stated) was read as esBAF inh 67*, Wnt bcat act -1, XiGFP reactiv 0, MITF TRPM1 HTS inconclusive, NSD2 inh 0, Casp6 inh 1, esBAF Ring1 qPCR 1, esBAF Fgf4 qPCR 1.2, esBAF Bmi1 qPCR 0.91, A549 cytotox 7, HepG2 tox SP -11 and HEK293 tox SP 12.
`CC(C)NC(=O)NCC[C@H]1CC[C@H](NS(=O)(=O)c2ccc(-c3ccccc3)cc2)[C@H](CO)O1` gave esBAF inh 7, XiGFP reactiv 0 and Casp6 inh 0.
For O=c1c2ccccc2nc2ccccn12 the results were Wnt bcat act 5, XiGFP reactiv 0, MITF TRPM1 HTS 39, NSD2 inh -4 and Casp6 inh -3.
`COc1cc(/C=C/c2ccc(O)cc2)cc(OC)c1` gave esBAF inh 61*, Wnt bcat act 2, Casp6 inh 3, esBAF Ring1 qPCR 0.95, esBAF Fgf4 qPCR 0.97, esBAF Bmi1 qPCR 2, A549 cytotox -4, HepG2 tox SP -35 and HEK293 tox SP 2.
Screening Cc1ccc(NC(=O)C2CC3CCC2C3)c(Br)c1 (configuration not stated) returned esBAF inh 73*, Wnt bcat act 7, XiGFP reactiv 0, MITF TRPM1 HTS 52, NSD2 inh -4, Casp6 inh 0, esBAF Ring1 qPCR 1, esBAF Fgf4 qPCR 1, esBAF Bmi1 qPCR 2, A549 cytotox -10, HepG2 tox SP -18 and HEK293 tox SP -11.
For Cc1[nH]c2ccc(OCc3ccccc3)cc2c1CCN1C(=O)OC(C)(C)C1(C)O (configuration not stated) the results were esBAF inh 2, Wnt bcat act -3, XiGFP reactiv 0 and Casp6 inh 0.
For COc1ccc(S(=O)(=O)N2CCC3(CC2)CN(C(=O)c2cccnc2)[C@H](CO)c2c3c3ccc(OC)cc3n2C)cc1 the results were XiGFP reactiv 0 and Casp6 inh 1.
Screening Oc1ccccc1/C=N/Nc1ccccc1 returned esBAF inh inconclusive, Wnt bcat act 4, XiGFP reactiv 0, MITF TRPM1 HTS 70, NSD2 inh 12 and Casp6 inh 1.
`O=C(c1csc(Nc2ccccc2Cl)n1)N1CCCC1` gave esBAF inh 54*, NSD2 inh 1, esBAF Ring1 qPCR 1.1, esBAF Fgf4 qPCR 0.93, esBAF Bmi1 qPCR 1.1, A549 cytotox 3, HepG2 tox SP -35 and HEK293 tox SP -2.
Screening Cc1ccc(-n2nnc(-c3cccnc3)n2)cc1 returned esBAF inh 60*, Wnt bcat act 22, XiGFP reactiv 0, MITF TRPM1 HTS 102*, Casp6 inh 6, esBAF Ring1 qPCR 1.2, esBAF Fgf4 qPCR 1, esBAF Bmi1 qPCR 1.5, A549 cytotox -3, HepG2 tox SP -10 and HEK293 tox SP 16.
For COc1cc(C(=O)Nc2ccc3ccccc3c2)cc(OC)c1OC the results were Wnt bcat act 3, XiGFP reactiv 1, NSD2 inh -4 and Casp6 inh 2.

Assay outcomes deposited in PubChem BioAssay by Broad Institute.
